Autophagy mod – alters autophagy in cells; MEF GFP-LC3 puncta imaging; test concentration mostly 10 µM; calls only at 10 µM (by protocol); actives 0.98% (n = 190,000); AID 463193;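 active means percentage of spot-positive cells more than 3 SD above its plate mean, without a fluorescence outlier flag or 80% toxicity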;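 further: spot-positive cell cutoff set from DMSO-treated cells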
SKKanGAS inh – SKKanGAS growth inhibition; S. pyogenes SKKanGAS, kanamycin growth, BacTiter-Glo, 6 h; inhibition, % at 7.5 µM; actives 1.3% (n = 300,000);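 active means mean replicate score, as percent of positive control median, at least 50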;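 further: strain carries kanamycin resistance gene driven by streptokinase promoter and grows in 40 µg/ml kanamycin; loss of luminescence reflects streptokinase promoter inhibition or plain growth inhibition; 0% = median of DMSO wells and 100% = positive control at its reference dose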
WT yeast gro inh – growth inhibition of WT yeast, mitochondrial fusion screen; actives 2.1% (n = 190,000); mitochondrial fusion phenotypic screen, WT strain; inhibition, % at 10 µM; AID 1362; in the data active means inhibition above about 58%; tested in S. cerevisiae
Insulin prom up – MIN6 insulin promoter up-regulation | AID 1625 | actives 0.3% (n = 190,000) | z-score at 5 µM | MIN6 insulin promoter-GFP reporter, high-content imaging; active compounds read high;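 active means z-score above 3 at 5 µM with at least 500 cells counted in the well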
Cl transport mod – modulators of human KCC2 chloride dependent transport; Q9H2X9; actives 2.2% (n = 190,000); KCC2 cells, thallium flux FluoZin-2 fluorescence; B-score of Tl+ flux slope (higher = more flux/activation; lower = inhibition) at 10 µM;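 active means thallium flux slope and its plate-corrected score both differing from the plate sample mean at a set confidence after two filtering rounds, in either direction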;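 further: slope of fluorescence scaled to starting intensity during 10 to 20 s after thallium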
Rad51 HR inh – Rad51 (human) homologous recombination inhibition. Q06609. hRad51 DNA strand exchange, fluorescence dequenching. inhibition, % at 10 µM. actives 0.085% (n = 200,000);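 active means inhibition above 40% at the single screening dose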;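 further: 0% = DMSO control wells and 100% = blanks with heterologous ssDNA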
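Material: human Rad51–ssDNA filaments; Probe or stimulus: labelled 47-mer dsDNA for strand exchange; Doses: single 10 µM dose; Incubation: 37 °C 15-min filament assembly, 30-min compound preincubation, 15-min exchange; Technique: FRET fluorescence dequenching, excitation 485 nm, emission 520 nm; Measure: Fluorescence-based percent inhibition, control- and blank-normalised; Benchmarks: plate control and blank wells.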
The depositor's hits bear a star; i = inactive; u = inconclusive; x = not tested or not shown; + = active, no number. The list is not random: actives were taken first. Their share in the collection is about 4.2%.

SMILES | Autophagy mod | SKKanGAS inh | WT yeast gro inh | Insulin prom up | Cl transport mod | Rad51 HR inh
Cc1ccc(Cn2c(C(C)Nc3nc(-c4ccc(F)cc4)cs3)nc3cc(C(F)(F)F)ccc32)cc1 (centres undefined) | x | 29 | x | x | x | 7
Cc1ccc(NS(=O)(=O)c2ccc(C)c(NC(=O)COc3ccccc3)c2)c(C)c1 | i | 0 | 58* | x | -2.2 | 6
CCc1ccc2c(c1)C(c1ccc(N3CCOCC3)cc1)=NNC(c1ccncc1)=N2 | i | 15 | 68* | -0.72 | -0.57 | 3
CN(C)S(=O)(=O)Nc1cc(F)cc(F)c1 | i | 1 | 3 | x | 0.48 | 0
COc1cc2ccccc2cc1C(=O)NC(=S)Nc1ccc(C(=O)O)cc1 | x | 54* | x | x | x | x
C(=C\c1ccccc1)/CN1CCN(C(c2ccccc2)c2ccccc2)CC1 | i | -1 | 70* | x | 0.026 | 1
CCOC(=O)c1cnc(-n2nc(C)cc2C)nc1Nc1ccc(OC)cc1 | i | 66* | 44 | -2.4 | x | -1
O=C(CSc1nnc(CNC(=O)c2c(F)cccc2F)o1)NCC1CCCO1 (centres undefined) | x | 33 | x | x | x | x
CN(C)CCCNc1cc(C(C)(C)C)nc2c(-c3ccc(Cl)cc3)cnn12 | x | 75* | x | -0.29 | 0.65 | -2
CCCC(=O)NC(c1ccccc1OC)c1ccc2cccnc2c1O (centres undefined) | i | 14 | 8 | -3.9 | 0.29 | -9
COc1ccc(-c2c(C#N)c(N)nc3sc(C(=O)c4ccc(C)cc4)c(N)c23)cc1 | + | 19 | 4 | 0.19 | 1.2 | x
C/C(=N/NC(=O)c1ccc(C(C)(C)C)cc1)c1ccccn1 | x | 106* | x | x | x | x
CCOc1ccc(NC(=O)CNC(=O)c2cccs2)cc1 | i | 0 | 5 | -0.63 | -0.64 | -30
Cc1cc(C)n(CC(O)Cn2c3ccc(Br)cc3c3cc(Br)ccc32)c(=O)n1 (centres undefined) | i | 29 | 91* | 0.93 | -0.04 | 2
CCCC1=C(C(=O)OCC)C(c2ccc(NC(C)=O)cc2)NC(=O)N1 (centres undefined) | i | -13 | 61* | -0.36 | 0.26 | 7
COc1ccccc1-n1nnnc1SC(C)C(=O)NC1CCCC1 (centres undefined) | x | -1 | x | x | x | x
CC(C)(C)C(=O)/C=c1\[nH]c(=O)/c(=C\c2ccc(F)cc2)s1 | i | 4 | -3 | -0.47 | x | -16
COc1ccc(C)cc1NC(=O)C(=O)NNC(=O)COc1ccc(Cl)cc1 | i | u | 10 | -0.1 | 78* | -2
Nc1c(C(=O)c2ccc(Cl)cc2)sc2nsc(SCCN3CCOCC3)c12 | x | 29 | x | x | 0.21 | i
Cc1cccc(NC(=S)NCCC(c2ccccc2)c2ccccc2)c1 | i | 11 | 69* | -0.24 | -0.36 | 9
O=C(NCc1ccc(F)cc1)C(=O)NCC1OCCN1C(=O)c1cccs1 (centres undefined) | i | 2 | -9 | -0.21 | 0.3 | 6
O=C(CN1C(=O)CSc2ccc(S(=O)(=O)N3CCCCC3)cc21)NCc1ccccc1Cl | x | -2 | x | x | x | x
C[C@H]1c2cccc(O)c2C(O)=C2C(=O)[C@]3(O)C(O)=C(C(N)=O)C(=O)[C@@H](N(C)C)C3[C@@H](O)C21 (some centres undefined) | x | 105* | x | x | x | x
O=C(C1=C[C@H](C2CCCCC2)C[C@H](OCc2ccc(CO)cc2)O1)N1CCN(Cc2ccccc2)CC1 | i | 15 | 72* | -1.1 | 0.069 | 1
CCOC(=O)c1cnn(C)c1NC(=O)c1ccc(Cl)cc1Cl | x | -4 | x | x | x | x
SMILES | Autophagy mod | SKKanGAS inh | WT yeast gro inh | Insulin prom up | Cl transport mod | Rad51 HR inh
O=C(Oc1ccc2ccccc2c1Cl)N1CCCCCC1 | i | 8 | 81* | 0.21 | -0.9 | -3
Cc1cccc(NC(=O)c2nc[nH]c2C(=O)N[C@@H](CC(C)C)C(=O)OC(C)(C)C)c1 | x | 100* | x | 0.96 | 2.2 | -1
Cc1cc(N2CCN(S(=O)(=O)c3ccc4ccccc4c3)CC2)n2ncnc2n1 | + | -8 | 0 | -0.08 | -0.36 | -7
O=C1CCC([N+](=O)[O-])C(c2cc3c(cc2Br)OCO3)N1 (centres undefined) | i | 6 | 8 | -0.32 | 0.66 | -4
Cc1ccc(-n2c(C)c(C)c3c(NCCO)ncnc32)cc1 | x | 0 | x | x | x | x
Cc1ccc(C)n1-c1sc2c(c1C#N)CCC(C)C2 (centres undefined) | i | 62* | 23 | 1.6 | -0.058 | x
CC1CN(S(=O)(=O)c2ccc(C(=O)Nc3nnc(-c4ccc5c(c4)CCCC5)o3)cc2)CC(C)O1 (centres undefined) | i | 93* | 10 | 1.3 | 7.9* | -3
CCOc1ccc(C2C(C(=O)c3cccs3)=C(O)C(=O)N2Cc2cccnc2)cc1 (centres undefined) | + | 2 | -8 | -0.48 | -1.3 | 13
COc1cc([C@@H]2[C@H]3CN(C)CC=C3C(C#N)=C(N)C2(C#N)C#N)cc2c1OCO2 | + | 0 | 12 | x | 0.021 | -4
COc1cc([N+](=O)[O-])cc(/C=N/NC(=O)c2ccc(C)nc2)c1O | i | 82* | -16 | 0.63 | 0.086 | 2
c1ccc2c(c1)CCN(c1ncnc3c1[nH]c1ccccc13)C2 | x | 5 | 72* | u | x | x
CNC(=S)NNC(=O)c1cccs1 | x | -3 | x | -0.03 | 1.3 | 9
CC(C)(C)[C@H]1C=C(C(=O)N2CCN(Cc3ccccc3)CC2)O[C@@H](OCc2ccc(CO)cc2)C1 | i | 4 | 72* | 0.31 | -1.2 | 5
CCCC(=O)NC(c1ccc(Cl)cc1)c1ccc2cccnc2c1O (centres undefined) | x | 58* | x | x | x | x
Cc1cccc(NC(=O)c2ccc(NCCc3ccccc3)c([N+](=O)[O-])c2)c1 | + | 26 | 0 | -0.12 | -0.8 | x
CCCCOc1ccccc1/C=N/NC(=O)CC#N | i | 3 | 3 | 0.18 | 0.66 | -10
Cc1ccccc1OCc1nc2ccccc2c(=O)n1/N=C/c1c[nH]c2ccccc12 | i | 7 | 8 | -0.32 | -0.3 | 13
O=C(CSc1cn[nH]n1)Nc1ccccc1C(=O)O | x | -1 | x | x | x | x
COc1ccc(NC(=O)Cn2cnc3c(oc4nc5c(cc43)COC(C)(C)C5)c2=O)cc1 | x | 1 | x | 0.38 | -0.19 | -1
CSCCC(NC(=O)COc1ccccc1)C(=O)OC(C)C(=O)Nc1ccccc1C (centres undefined) | x | 14 | x | x | x | x
N/C(Cc1ccc(Cl)cc1)=N\OC(=O)c1cccc2ccccc12 | i | 1 | 98* | 0.96 | -0.34 | 5
CC(=O)NC(c1ccc2ccccc2c1)c1ccc2cccnc2c1O (centres undefined) | x | 89* | x | x | x | x
CCN1/C(=C/C=C/c2sc3ccccc3[n+]2CC)Sc2ccccc21 | x | 89* | x | x | x | x
COc1ccc(C(=O)N/C(=C\c2cn(S(=O)(=O)N(C)C)c3ccccc23)C(=O)N2CCOCC2)cc1 | x | 1 | x | x | x | x
Cc1ccn(CCC(=O)N2CCCC(CCC(=O)N3CCN(c4ccccn4)CC3)C2)n1 (centres undefined) | i | 6 | -18 | 1.7 | -0.11 | 18
CCOCCCNc1ncnc2c1nc1n2CCCC1 | x | -6 | x | x | x | x
CC1CC(CCC(=O)NC(=S)Nc2ccc(S(N)(=O)=O)cc2)C(=O)O1 (centres undefined) | i | -2 | -2 | -0.2 | 1.5 | 2

Assay outcomes (PubChem)
